Source: ChEMBL document CHEMBL1149321, “Synthesis, radiosynthesis, and biological evaluation of carbon-11 and iodine-123 labeled 2beta-carbomethoxy-3beta-[4'-((Z)-2-haloethenyl)phenyl]tropanes: candidate radioligands for in vivo imaging of the serotonin transporter” (J Med Chem, 2004)

Legend:
[1] = Ratio of radioactivity in rest of rat brain to that of rat cerebellum after intravenous administration after 120 min; type: functional
Outline: (§1)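 Male Sprague–Dawley rats (200–250 g) given ~20 μCi [123I] tracer iv in 0.2 mL 10% ethanol/saline under ketamine/xylazine; killed at 5, 30, 60, 120 min (n = 5; n = 4 at 120 min). Brain regions dissected, gamma counted, decay-corrected to %ID/g; regional uptake divided by cerebellum.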

Rattus norvegicus [2] = assay: Distribution of the radio labelled compound in cerebellum of rat brain after intravenous administration in presence of reboxetine after 60 min; type: ADME, organism-based; details: in vivo, 1 h
Outline: (§2)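 Male Sprague–Dawley rats (200–250 g) under ketamine/xylazine anaesthesia with tail-vein cannulas. Blocker or none given 15 min before ~20 μCi [123I] tracer iv in 0.2 mL 10% ethanol/saline; blocker dose 4 mg/kg.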

Rattus norvegicus [3] = assay: Distribution of the radio labelled compound in striatum of rat brain after intravenous administration in absence of blocker after 60 min; type: ADME, organism-based; details: in vivo, 1 h; outline: as §2
Rattus norvegicus [4] = assay: Distribution in blood of rat brain after intravenous administration by using [123I]ZIET after 120 min; type: ADME, organism-based; details: in vivo, 2 h
Outline: (§3)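 Male Sprague–Dawley rats (200–250 g), fed ad libitum, given ~20 μCi radiotracer iv via tail-vein cannula in 0.2 mL 10% ethanol/saline under ketamine/xylazine im anesthesia. Killed at 5, 30, 60 or 120 min (n = 5; n = 4 at 120 min). Brain regions dissected, weighed, gamma-counted with dose standards, decay-corrected; mean %ID/g ± SE.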

Rattus norvegicus [5] = assay: Distribution in hippocampus of rat brain after intravenous administration by using [123I]ZIET after 120 min; type: ADME, organism-based; details: in vivo, 2 h; outline: as §3
[6] = Ratio of radioactivity in frontal cortex of rat brain to that of rat cerebellum after intravenous administration after 120 min; type: functional; outline: as §1
Rattus norvegicus [7] = assay: Distribution of the radio labelled compound in blood of rat brain after intravenous administration in presence of reboxetine after 60 min; type: ADME, organism-based; details: in vivo, 1 h
Outline: (§4)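 Male Sprague–Dawley rats (200–250 g), ketamine/xylazine anesthesia, tail-vein cannula. Blocker (4 mg/kg) or nothing given 15 min before iv [123I]ZIET in 10% ethanol/saline. Killed 60 min post-tracer.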

[8] = Ratio of radioactivity in hippocampus of rat brain to that of rat cerebellum after intravenous administration after 60 min; type: functional; outline: as §1
Rattus norvegicus [9] = assay: Distribution of the radio labelled compound in rest of rat brain after intravenous administration in absence of blocker after 60 min; type: ADME, organism-based; details: in vivo, 1 h; outline: as §2
Rattus norvegicus [10] = assay: Distribution of the radio labelled compound in hypothalamus of rat brain after intravenous administration in absence of blocker after 60 min; type: ADME, organism-based; details: in vivo, 1 h; outline: as §2
Rattus norvegicus [11] = assay: Distribution in thyroid of rat brain after intravenous administration by using [123I]ZIET after 120 min; type: ADME, organism-based, Thyroid gland; details: in vivo, 2 h; outline: as §3
[12] = Ratio of radioactivity in rest of rat brain to that of rat cerebellum after intravenous administration after 60 min; type: functional; outline: as §1
Rattus norvegicus [13] = assay: Distribution of the radio labelled compound in hippocampus of rat brain after intravenous administration in presence of reboxetine after 60 min; type: ADME, organism-based; details: in vivo, 1 h; outline: as §2
Rattus norvegicus [14] = assay: Distribution in occipital cortex of rat brain after intravenous administration by using [123I]ZIET after 120 min; type: ADME, organism-based; details: in vivo, 2 h; outline: as §3
Rattus norvegicus [15] = assay: Distribution in hypothalamus of rat brain after intravenous administration by using [123I]ZIET after 30 min; type: ADME, organism-based; details: in vivo, 0.5 h; outline: as §3
Rattus norvegicus [16] = assay: Distribution in blood of rat brain after intravenous administration by using [123I]ZIET after 5 min; type: ADME, organism-based; details: in vivo; outline: as §3
Rattus norvegicus [17] = assay: Distribution of the radio labelled compound in occipital cortex of rat brain after intravenous administration in presence of citalopram after 60 min; type: ADME, organism-based; details: in vivo, 1 h; outline: as §2
[18] = Ratio of radioactivity in brainstem of rat brain to that of rat cerebellum after intravenous administration after 120 min; type: functional; outline: as §1
Rattus norvegicus [19] = assay: Distribution of the radio labelled compound in occipital cortex of rat brain after intravenous administration in presence of RTI-113 after 60 min; type: ADME, organism-based; details: in vivo, 1 h; outline: as §2
Rattus norvegicus [20] = assay: Distribution in occipital cortex of rat brain after intravenous administration by using [123I]ZIET after 30 min; type: ADME, organism-based; details: in vivo, 0.5 h; outline: as §3
Rattus norvegicus [21] = assay: Distribution of the radio labelled compound in frontal cortex of rat brain after intravenous administration in presence of citalopram after 60 min; type: ADME, organism-based; details: in vivo, 1 h; outline: as §2
Rattus norvegicus [22] = assay: Distribution of the radio labelled compound in hypothalamus of rat brain after intravenous administration in presence of citalopram after 60 min; type: ADME, organism-based; details: in vivo, 1 h; outline: as §2
[23] = Ratio of radioactivity in brainstem of rat brain to that of rat cerebellum after intravenous administration after 60 min; type: functional; outline: as §1
Rattus norvegicus [24] = assay: Distribution in cerebellum of rat brain after intravenous administration by using [123I]ZIET after 60 min; type: ADME, organism-based; details: in vivo, 1 h; outline: as §3
Rattus norvegicus [25] = assay: Distribution of the radio labelled compound in cerebellum of rat brain after intravenous administration in absence of blocker after 60 min; type: ADME, organism-based; details: in vivo, 1 h; outline: as §4
Rattus norvegicus [26] = assay: Distribution in thyroid of rat brain after intravenous administration by using [123I]ZIET after 30 min; type: ADME, organism-based, Thyroid gland; details: in vivo, 0.5 h; outline: as §3
Rattus norvegicus [27] = assay: Distribution of the radio labelled compound in hypothalamus of rat brain after intravenous administration in presence of reboxetine after 60 min; type: ADME, organism-based; details: in vivo, 1 h; outline: as §2
Rattus norvegicus [28] = assay: Distribution in brainstem of rat brain after intravenous administration by using [123I]ZIET after 5 min; type: ADME, organism-based; details: in vivo; outline: as §3
Rattus norvegicus [29] = assay: Distribution in occipital cortex of rat brain after intravenous administration by using [123I]ZIET after 5 min; type: ADME, organism-based; details: in vivo; outline: as §3
[30] = Ratio of radioactivity in hippocampus of rat brain to that of rat cerebellum after intravenous administration after 5 min; type: functional; outline: as §1
Rattus norvegicus [31] = assay: Distribution in striatum of rat brain after intravenous administration by using [123I]-ZIET after 5 min; type: ADME, organism-based; details: in vivo; outline: as §3
Rattus norvegicus [32] = assay: Distribution in blood […] after intravenous administration by using [123I]-ZIET after 30 min; type: ADME, organism-based; details: in vivo, 0.5 h; outline: as §3
Rattus norvegicus [33] = assay: Distribution of the radio labelled compound in occipital cortex of rat brain after intravenous administration in absence of blocker after 60 min; type: ADME, organism-based; details: in vivo, 1 h; outline: as §2
Rattus norvegicus [34] = assay: Distribution of the radio labelled compound in brainstem of rat brain after intravenous administration in presence of RTI-113 after 60 min; type: ADME, organism-based; details: in vivo, 1 h; outline: as §4
Rattus norvegicus [35] = assay: Distribution in occipital cortex of rat brain after intravenous administration by using [123I]ZIET after 60 min; type: ADME, organism-based; details: in vivo, 1 h; outline: as §3
[36] = Ratio of radioactivity in striatum of rat brain to that of rat cerebellum after intravenous administration after 60 min; type: functional; outline: as §1
[37] = Ratio of radioactivity in occipital cortex of rat brain to that of rat cerebellum after intravenous administration after 120 min; type: functional; outline: as §1
Rattus norvegicus [38] = assay: Distribution of the radio labelled compound in brainstem of rat brain after intravenous administration in absence of blocker after 60 min; type: ADME, organism-based; details: in vivo, 1 h; outline: as §4
[39] = Ratio of radioactivity in frontal cortex of rat brain to that of rat cerebellum after intravenous administration after 5 min; type: functional; outline: as §1
Rattus norvegicus [40] = assay: Distribution of the radio labelled compound in thyroid of rat brain after intravenous administration in presence of citalopram after 60 min; type: ADME, organism-based, Thyroid gland; details: in vivo, 1 h; outline: as §2
[41] = Ratio of radioactivity in occipital cortex of rat brain to that of rat cerebellum after intravenous administration after 5 min; type: functional; outline: as §1
Rattus norvegicus [42] = assay: Distribution in brainstem of rat brain after intravenous administration by using [123I]ZIET after 120 min; type: ADME, organism-based; details: in vivo, 2 h; outline: as §3
[43] = Ratio of radioactivity in hippocampus of rat brain to that of rat cerebellum after intravenous administration after 30 min; type: functional; outline: as §1
[44] = Ratio of radioactivity in occipital cortex of rat brain to that of rat cerebellum after intravenous administration after 60 min; type: functional; outline: as §1

**Q.** Which Ratio [1] does the source give for `COC(=O)C1C(c2ccc(/C=C\[123I])cc2)CC2CCC1N2C` (centres undefined) here?
**A.** 2.8

**Q.** What about the Activity (Rattus norvegicus [2]) of the same molecule?
**A.** 0.15

**Q.** What about the Activity (Rattus norvegicus [3]) of the same molecule?
**A.** 0.42

**Q.** And the Activity (Rattus norvegicus [4])?
**A.** 0.38

**Q.** What about the Activity (Rattus norvegicus [5]) of the same molecule?
**A.** 0.47

**Q.** And the Ratio [6]?
**A.** 3.4

**Q.** And the Activity (Rattus norvegicus [7])?
**A.** 0.26

**Q.** What about the Ratio [8] of the same molecule?
**A.** 2.3

**Q.** And the Activity (Rattus norvegicus [9])?
**A.** 0.37

**Q.** And the Activity (Rattus norvegicus [10])?
**A.** 0.42

**Q.** And the Activity (Rattus norvegicus [11])?
**A.** 2.12

**Q.** What about the Ratio [12] of the same molecule?
**A.** 2

**Q.** What about the Activity (Rattus norvegicus [13]) of the same molecule?
**A.** 0.41

**Q.** And the Activity (Rattus norvegicus [14])?
**A.** 0.42

**Q.** What about the Activity (Rattus norvegicus [15]) of the same molecule?
**A.** 0.68

**Q.** What about the Activity (Rattus norvegicus [16]) of the same molecule?
**A.** 0.45

**Q.** And the Activity (Rattus norvegicus [17])?
**A.** 0.2

**Q.** And the Ratio [18]?
**A.** 3

**Q.** What about the Activity (Rattus norvegicus [19]) of the same molecule?
**A.** 0.42

**Q.** And the Activity (Rattus norvegicus [20])?
**A.** 0.76

**Q.** And the Activity (Rattus norvegicus [21])?
**A.** 0.21

**Q.** What about the Activity (Rattus norvegicus [22]) of the same molecule?
**A.** 0.2

**Q.** What about the Ratio [23] of the same molecule?
**A.** 2

**Q.** What about the Activity (Rattus norvegicus [24]) of the same molecule?
**A.** 0.27

**Q.** And the Activity (Rattus norvegicus [25])?
**A.** 0.15

**Q.** And the Activity (Rattus norvegicus [26])?
**A.** 0.74

**Q.** What about the Activity (Rattus norvegicus [27]) of the same molecule?
**A.** 0.46

**Q.** What about the Activity (Rattus norvegicus [28]) of the same molecule?
**A.** 0.35

**Q.** And the Activity (Rattus norvegicus [29])?
**A.** 0.45

**Q.** What about the Ratio [30] of the same molecule?
**A.** 1.1

**Q.** And the Activity (Rattus norvegicus [31])?
**A.** 0.39

**Q.** And the Activity (Rattus norvegicus [32])?
**A.** 0.53

**Q.** What about the Activity (Rattus norvegicus [33]) of the same molecule?
**A.** 0.46

**Q.** And the Activity (Rattus norvegicus [34])?
**A.** 0.35

**Q.** What about the Activity (Rattus norvegicus [35]) of the same molecule?
**A.** 0.63

**Q.** What about the Ratio [36] of the same molecule?
**A.** 2.6

**Q.** What about the Ratio [37] of the same molecule?
**A.** 3

**Q.** What about the Activity (Rattus norvegicus [38]) of the same molecule?
**A.** 0.33

**Q.** And the Ratio [39]?
**A.** 1.3

**Q.** What about the Activity (Rattus norvegicus [40]) of the same molecule?
**A.** 0.93

**Q.** What about the Ratio [41] of the same molecule?
**A.** 1.3

**Q.** And the Activity (Rattus norvegicus [42])?
**A.** 0.41

**Q.** What about the Ratio [43] of the same molecule?
**A.** 1.7

**Q.** And the Ratio [44]?
**A.** 2.3
